Screens (PubChem)
SENP1 FRET inh = inhibitors of human SENP1 SUMO protease catalytic domain. 360,000 compounds, 0.21% hits. inhibition, % at 10 µM. recombinant SENP1 catalytic domain, CyPet-SUMO1-YPet FRET cleavage. Q9P0U3;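 active means inhibition at least 30% at 10 µM, raw YFP signal under a set limit, fluorescence ratio 0.5 to 1.5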
Target sequence (Q9P0U3 419-644 limits assumed): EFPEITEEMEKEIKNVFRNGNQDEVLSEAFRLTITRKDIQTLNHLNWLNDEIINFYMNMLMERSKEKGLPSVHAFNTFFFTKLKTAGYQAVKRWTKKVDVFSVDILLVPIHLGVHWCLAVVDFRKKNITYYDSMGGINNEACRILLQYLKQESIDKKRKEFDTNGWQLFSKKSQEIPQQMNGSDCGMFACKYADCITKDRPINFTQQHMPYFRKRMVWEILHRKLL
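system = hSENP1 catalytic domain, recombinant | reagent = SFCypet-SUMO1-SFYpet substrate at 25 nM | doses = one dose per compound, 10 µM, 0.5% DMSO | incubation = enzyme reaction for 50 min at room temperature, dark | measured by = FRET, CFP and YFP emission | controls = no-enzyme low, enzyme-DMSO high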
Platelet DG rel = modulates dense granule release in human platelets. human platelet-rich plasma, SFLLRN dense granule ATP release, luminescence. inhibition, %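 (compounds screened at 7.5 µM in platelet-rich plasma)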. 300,000 compounds, 0.22% hits. AID 1663;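 active means mean replicate score, as percent of positive control, at or above 50; inconclusive means mean below 50 but at least one replicate at or above 50; inactive means mean and every replicate below 50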
VLA-4 inh = inhibition in a human VLA-4 binding assay | P13612 | VLA-4 expressing cells, ligand binding flow cytometry | inhibition, % (about 7 µM as worked out from the volumes in the protocol) | 330,000 compounds, 0.2% hits; in the data active means inhibition above about 50%
Myeloid diff 2 = compounds promoting myeloid differentiation; ER-HoxA9 myeloid progenitors, lysozyme-GFP differentiation, flow cytometry; calls only at 10 µM; 360,000 compounds, 1% hits; AID 624256;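 active means normalized GFP-positive differentiation at or above the plate's own cutoff, the solvent-only control mean plus 3 SD; inconclusive means no clear call, values can overlap the other calls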;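 further: cells exposed to compound for four days before flow analysis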
Large screens that a line does not name were inactive. Sampled rows, rich in hits. Any-hit rate of the full collection: about 1.5%.

Cc1ccc(-c2nc(-c3ccccn3)no2)cc1Cl	none
CCOc1cc(/C=C2\CCC/C(=C\c3cc(Cl)c(O)c(OCC)c3)C2=O)cc(Cl)c1O	Myeloid diff 2 active
NNC(=O)c1ccc(COc2ccc([N+](=O)[O-])cc2)o1	none
CCOc1cc(C(=O)NCCCNC(=O)c2cc(OCC)c(OCC)c(OCC)c2)cc(OCC)c1OCC	none
CC(=O)Nc1ccc(-c2ccnc3c2CC(C(=O)NCc2cccc(Cl)c2)O3)cc1 (stereo not given)	Myeloid diff 2 inconclusive (no result: Platelet DG rel, VLA-4 inh)
Cc1ccc(C(=O)O/N=C(\N)c2ccccn2)c(Cl)c1	Platelet DG rel 76
O=C(Nc1ccc(N2CCCC2)cc1)c1cc(Cl)ccc1Cl	Myeloid diff 2 active
COC(=O)[C@@]1(Cc2ccc(OC)cc2)[C@@H]2C(=CC(=O)[C@H]2CC(=O)C(=O)N2CCCC2)CN1C(=O)c1ccccc1	Myeloid diff 2 active (no result: Platelet DG rel)
CCC1CCCCN1CCCNC(=O)C1CCN(c2nnc(-n3cccc3)s2)CC1 (stereo not given)	none
O=C1N(Cc2cccc(Cl)c2)C[C@@H]2C[C@@H](c3c[nH]c4ccccc34)N3CCC[C@@]123	Myeloid diff 2 active
CN1OC[C@@H]2CN(Cc3ccc(Cl)cc3)[C@H](c3ccc(-n4ccnc4)cc3)C[C@@H]21	none (no result: Platelet DG rel, VLA-4 inh)
CC(/C=C/c1ccc(O)cc1)=N/O	Myeloid diff 2 active
Cc1cc(C)cc(N(C(C)C(=O)N2CCCC2)S(C)(=O)=O)c1 (stereo not given)	none
CCCn1c(SCC(=O)NC(C)C)nc2sc3c(c2c1=O)CCC3	none (no result: Platelet DG rel)
Cc1ccc(CS(=O)(=O)c2ccc(C(=O)N3CCN(c4ccccn4)CC3)cc2[N+](=O)[O-])cc1	Myeloid diff 2 active
O=C(CSc1nncs1)Nc1ccc(Cl)cn1	none
CCn1c(Cc2cccn2C)nnc1SCC(=O)c1ccc(C)cc1	Platelet DG rel 58
Cc1ccnc(NC(=O)Nc2ccc(Br)cc2Cl)c1	Myeloid diff 2 active
COc1ccc(NC(=O)C2(C)CCN2CCc2ccccc2)cc1OC (stereo not given)	none (no result: Platelet DG rel, VLA-4 inh)
C=C1C(=O)[C@]23C[C@H]1CCC2[C@]1(C)C(=O)CC[C@@](C)(C(=O)O)C1C[C@@H]3O (stereo not given in full)	Myeloid diff 2 active (no result: Platelet DG rel, VLA-4 inh)
CC(=O)N1c2ccccc2Oc2cc3ccccc3cc21	none
O=C(Cc1ccc(NC2=NC3CS(=O)(=O)CC3S2)cc1)NCc1ccccc1Cl (stereo not given)	Myeloid diff 2 inconclusive
Cc1cccc2cc(C#N)c(NCCNS(=O)(=O)c3ccc4c(c3)OCCO4)nc12	Myeloid diff 2 active
O=C(Nc1cccc2ccccc12)OCc1cncs1	none
Cc1ccc(C(=O)NCC(=O)N(C)CC(=O)Nc2ccccc2Br)s1	none (no result: Platelet DG rel)
Cc1cccc(-n2c(SCC(=O)Nc3ncc(Cl)cc3Cl)nc3ccccc32)c1	Myeloid diff 2 active
CCOC(=O)C1CCN(CC(O)COc2ccc(C(C)(C)C)cc2)CC1 (stereo not given)	Myeloid diff 2 active
COCCN1Cc2cccc(C(=O)Nc3ccc(S(=O)(=O)N4CCCCC4)cc3)c2C1=O	Myeloid diff 2 active
Cc1ccc(S(=O)(=O)Cc2ccc(C(=O)N3CCN(c4cccc(C)c4C)CC3)o2)cc1	Platelet DG rel 94, Myeloid diff 2 inconclusive
CCCc1ccc(C(=O)O/N=C(\N)c2ccccn2)cc1	Platelet DG rel 77
Cc1ccc(-c2cc(-c3ccc(C)o3)nc(N)c2C#N)cc1	Myeloid diff 2 active
CCN(CC)S(=O)(=O)c1ccc(N2CCCCC2)c(NC(=O)/C(C#N)=C/c2ccc(OC)cc2)c1	Myeloid diff 2 active
COc1ccc(C(=O)Nc2ccc(S(=O)(=O)N3CCCC3)cc2)cc1[N+](=O)[O-]	none
CC1(C)CC(=O)C(C=Nc2ccc(N)cc2)=C(O)C1	Myeloid diff 2 active
Cc1ccc(/C=C/C(=O)OC(C)C(=O)NC2CCCCC2C)o1 (stereo not given)	none
CS(=O)(=O)Nc1cccc(NC(=O)C2Cc3c(-c4cccc(F)c4)ccnc3O2)c1 (stereo not given)	Myeloid diff 2 active (no result: Platelet DG rel, VLA-4 inh)
Clc1ccc(C(Cn2ccnc2)OCc2c(Cl)cccc2Cl)c(Cl)c1 (stereo not given)	Myeloid diff 2 active (no result: Platelet DG rel)
COC(=O)C1=CNC=C(C(=O)OC)C1c1ccc(Cl)cc1	Myeloid diff 2 active
CC(C)(C)n1nc(-c2ccc(F)cc2)c2c(N)ncnc21	Myeloid diff 2 inconclusive
Cc1cnc(C)c(N2CCN(Cc3nc(-c4ccccc4)no3)CC2)n1	Platelet DG rel 50
CC(=O)Nc1ccc(NC(=O)C2CCC(N3C(=O)C4C5C=CC(C6CC56)C4C3=O)CC2)cc1 (stereo not given)	none
COC(=O)[C@@]1(Cc2ccc(F)cc2)[C@H]2C(CC(=O)C(=O)N3CCCC3)C(=O)C[C@H]2CN1C(=O)c1ccccc1 (stereo not given in full)	none (no result: Platelet DG rel, VLA-4 inh)
COc1cc([C@H]2c3[nH]c4ccccc4c3C[C@H]3C(=O)N4[C@@H](c5cc(OC)c(OC)c(OC)c5)c5[nH]c6ccccc6c5C[C@H]4C(=O)N23)cc(OC)c1OC	none
CC(C)[C@]1(c2ccc(Cl)cc2)ON(c2ccccc2C(F)(F)F)C1=O	none (no result: SENP1 FRET inh, Platelet DG rel, Myeloid diff 2)
CCn1c2ccccc2c2cc(NC(=O)c3coc(=O)c(Br)c3)ccc21	none
Cc1ccc(NC(=O)C2CCN(c3ncnc4sc(C)c(C)c34)CC2)cc1S(=O)(=O)N(C)C	none
Cc1ccccc1OCC(O)CN(Cc1ccccc1O)C1CCCCC1 (stereo not given)	none
COc1cccc(C(=O)O[C@H]2[C@H](C)NS(=O)(=O)[C@H]3C[C@@H]4C=C[C@]23O4)c1	none (no result: Platelet DG rel)
COc1ccc(/C=N/NC(=O)c2ccc3c(c2)NC(=O)C(C)(C)O3)cc1OC	none
CC(=O)c1cccc(NC(=S)N2CCN(c3ccccn3)CC2)c1	none
N#CCCN/N=C(/Cc1nc2ccccc2[nH]1)c1cccc(Cl)c1	Myeloid diff 2 active
CS(=O)(=O)N(CC(=O)Nc1ccc(CC#N)cc1)c1ccc(C23CC4CC(CC(C4)C2)C3)cc1	Myeloid diff 2 active
CC(C)(C)n1nc(-c2ccc(Cl)cc2)c2c(N)ncnc21	Platelet DG rel 72
CCOC(=O)c1sc2nc(CSc3ccccc3)nc(NCCN(C)C)c2c1C	none
COc1cc(C=O)cc(Cl)c1OC(=O)N1CCOCC1	none
CCOc1ccc(C(=O)Nc2cccc3ncccc23)cc1Cl	none
O=C(Nc1ccc(N2CCOCC2)cc1)c1cn2ccccc2n1	Platelet DG rel 68
O=C(Nc1ccc2nc(-c3cccs3)[nH]c2c1)c1ccco1	Myeloid diff 2 active
CCN(CC)c1nc2cc(OC)ccc2cc1C#N	Myeloid diff 2 active
O=C(NN=C1CCCCCC1)c1ccc(Cl)s1	none
COc1ccc(-n2c(SCC(=O)Nc3ccc4c(c3)OCO4)nc3ccccc3c2=O)cc1	Myeloid diff 2 active
O=C(O)c1ccccc1CSc1ccccn1	none
CCC1CC(=O)CCN1S(=O)(=O)c1ccc(C)cc1 (stereo not given)	none (no result: Platelet DG rel, VLA-4 inh)
CCNc1nc2c(cnn2C)c(=O)[nH]1	none (no result: Platelet DG rel, VLA-4 inh)
COc1ccc(NC(=O)CSc2ccc3c4c(cccc24)C(=O)c2ccccc2-3)cc1	Myeloid diff 2 active
CCCCCc1nc2c(C#N)c(-c3ccc(Cl)cc3)ccn2n1	Myeloid diff 2 active
Cc1ccccc1-c1noc(-c2ccc(O)cc2)n1	Platelet DG rel 100
CCn1c(CC(=O)Nc2ccc(OC)cc2)nnc1SCC(=O)N1CCOCC1	none
CCc1ccc2[nH]c(O)c(N=Nc3nc(-c4ccccc4)cs3)c2c1	SENP1 FRET inh 33
Cc1c(NC(=O)CSc2nnc(-c3ccncc3)n2C)c(=O)n(-c2ccccc2)n1C	none (no result: Platelet DG rel, VLA-4 inh)
